Variants at the floor of the assay were thinned out.
B1: tRNA (parent)
chain: GUUCCGUUGGCGUAAUGGUAACGCGUCUCCCUCCUAAGGAGAAGACUGCGGGUUCGAGUCCCGUACGGAACG

Variants of: B1
Experiment: yeast fitness relative to wild type (ratio to wild type); higher = fitter; tRNA-Arg(CCU), competitive growth, 37 C, YPD
Procedure, shortened: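 Amplicons of the tRNA-Arg(CCU) gene were sequenced, 100-nucleotide paired-end, from the start population and from each end population of a pooled yeast competition. The competition, in six parallel replicates, lasted 24 hours in YPD at 37°C. Fitness relative to wild type was calculated from changes in genotype frequencies. Genotypes had to have ≥ 100 starting reads, and estimates < 0.5 were set to 0.5.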

Variant | yeast fitness
GUUCCGUUGGCAUAUUGGUAACGCGUCUCCCUCCUAAGGAGAAGACUGCGGGUUCGAGUCCCGUACGGAACG [G12A A15U] | 0.782
GUUCCGUUGGCAUAGUGGUAACGCGUCUCCCUCCUAAGGAGAAGACUGCGGGUUCGAGUCCCGUACGGAACG [G12A A15G] | 0.843
GUUCCGUUGGCAUACUGGUAACGCGUCUCCCUCCUAAGCAGAAGAUUGCGGGUUCGAGUCCCGUACGGAACG [G12A A15C G39C C46U] | ≤ 0.5
GUUCCGUUGGCAUAAUGGUGAUGCGUCUCCCUCCUAAGGAGAAGACUGCGGGUUCGAGUCCCGUACGGAACG [G12A A20G C22U] | ≤ 0.5
GUUCCGUUGGCAUAGUGGUAACGCGUCUCCCUCCUAAGGAGAAGACUGCGGGUUCGAGUCCCGUGCGGAACG [G12A A15G A65G] | 0.541
GUUCCGUUGGCAUAAUGGUCACGCGUCUCCCUCCUAAGGAGAAGACUGCGGGUUCGAGUCGCGUAAGGAACG [G12A A20C C61G C66A] | ≤ 0.5
GUUCCGUUGGCAUAGUGGUAAAGCGUCUCCCUCCUAAGGAGAAGACUGCGGGUUCGAGUCCCGUACGGAACG [G12A A15G C22A] | 0.705
GUUCCGUUGGCAUAAUGGUUACGCGUCUCCCUCCUAAGGAGAAGACUGUGGGGUCGAGUCCCGUGCGGAACG [G12A A20U C49U U53G A65G] | ≤ 0.5
GUUCCGUUGGUGUAAUGGUAACGCGUCUCCCUCCCAAGGAGAAGAGUGCGGCUUCGAGUCCCGUACGCAACG [C11U U35C C46G G52C G68C] | ≤ 0.5
GUUCCGUUGGCAUACUGGUAACGCGUCUCCCUCCUAAGGAGAAGUCUGCGGGUUCGAGUCCCGUACGGAACG [G12A A15C A45U] | 0.87
GUUCCGUUGGUGUAAUGGUAACGCGUCUCCCUCCCAAGGAAAAGACUGCGGGUUCGAAUCCCGUACGGAACG [C11U U35C G41A G58A] | ≤ 0.5
GUUCCGUUGGCAUGAUGGUAACGCGUCUCGCUCCUAAGGAGAAGAAUGCGGGUUCGAGUCCCGUACUGAACG [G12A A14G C30G C46A G67U] | ≤ 0.5
GUUCCGUUGGUGUAAUGGUAACGCGUCUCCCUCCUAAGGAGAAGACUGCGGGUUCGAGGCCCGUACGGAACG [C11U U59G] | 0.786
GUUCCGUUGGUGUAAUGGUAACGCGUCUCCCUCCUAAGGAGAAGACUGCGGGUUCGAGCCCCGUACGGAACG [C11U U59C] | 0.937
GUUCCGUUGGCAUCAUGGUAACGCGUCUCCCUCCUAAGGAGAAGACUGCGGGUUCGAGUCCCGUACGGAACG [G12A A14C] | 0.796
GUUCCGUUGGCAUGAUGGUAACGCGUCUCGCUCCUAAGGAGAAGAAUGCGGGUUCGAGUCCCGUACGGAACG [G12A A14G C30G C46A] | 0.882
GUUCCGUUGGUGUAAUGGUAACGCGUCUCCCUCCUAAGGAGAAGACUGCGGGUACGAGUCCUGUACGGAACG [C11U U54A C62U] | ≤ 0.5
GUUCCGUUGGCAUGAUGGUAACGCGUGUCCCUCGUAUGGAGAAGACUGCGGGUUCGAGUCCCGAACGGAACG [G12A A14G C27G C34G A37U U64A] | ≤ 0.5
GUUCCGUUGGCAUAGUGGUAACGCGUCUCCCUCCUAAGGAGAAGACUGCGGGUGCGAGUCCCGUACGGAACG [G12A A15G U54G] | ≤ 0.5

Variant | yeast fitness
GUUCCGUUGGCAUAAUGGUCACGCGUCUCCCUCCUAAGGAGAAGACUGCGGGUUCGAGUCCGGUACGGAACG [G12A A20C C62G] | ≤ 0.5
GUUCCGUUGGUGUAAUGGUAACGCGUCUCCCUCCUAAGGAGAAGACCGCGGGUUCGAGUCCCGUACAGAACG [C11U U47C G67A] | 0.783
GUUCCGUUGGCAUAAUGGUCACGCGUCUCCCUCCUAAGGAGAAGACUGCGGGUUCGAGUCCCGUACGGUACG [G12A A20C A69U] | 0.811
GUUCCGUUGGCAUAUUGGUACCGCGUCUCCCUCCUAAGGAGAAGACUGUGGGUUCGAGUCCCGUACGGAACG [G12A A15U A21C C49U] | ≤ 0.5
GUUCCGUUGGCAUUAUGGUAACGCGUCUCCCUCCUAAGGAGAAGACUGCGGGUACGUGUCCCGUACGGAACG [G12A A14U U54A A57U] | ≤ 0.5
GUUCCGUUGGCAUGAUGGUGACGCGUCUCCCUCCUAAGGAGAAGACUGCGGGUUCGAGUCCCAUACGGAACG [G12A A14G A20G G63A] | ≤ 0.5
GUUCCGUUGGCAUAAUGGUGACGCGCCUCCGUUCUAAGGAGUAGACUGCGGGUUCGAGUCCCGUACGGAACG [G12A A20G U26C C31G C33U A42U] | ≤ 0.5
GUUCCGUUGGCAUAAUGGUCACGCGUCUCCCUCCUAAGGAGAAGACUGCGGGUCCGAGUCCUGUACGGAGCG [G12A A20C U54C C62U A70G] | ≤ 0.5
GUUCCGUUGGCAUAUUGGUAAAGCGACUCCCUCCUAAGGAGAAGACUGCGGGUUCGAAUCCCGUACGGAACG [G12A A15U C22A U26A G58A] | 0.629
GUUCCGUUGGUGUAAUGGUAACGCGUCUCCCUCCUAAGGAGAAGACUGCGGGAUCGAGUCCCGUACGGAACG [C11U U53A] | 0.751
GUUCCGUUGGUGUAAUGGUAACGCGUCUCCCUCCUAAGGAGAAGACUGCGGGGUCGAGUCCCGUACGGAACG [C11U U53G] | 0.608
GUUCCGUUGGCAUAAUGGUUACGCGUCUCCCUCCUAAGGAGAAGACUGCGGGUUCCACUCCCGUACGGAACG [G12A A20U G56C G58C] | ≤ 0.5
GUUCCGUUGGUGUAAUGGUAACGCGUCUCCCUCCUAAGGAGAAGACGGCGGGUUCGAGUCCCGUACGGAACG [C11U U47G] | 0.688
GUUCCGUUGGUGUAAUGGUAACGCGUCUCCCUCCUAAGGAGAAGACCGCGGGUUCGAGUCCCGUACGGAACG [C11U U47C] | 1.04
GUUCCGUUGGUGUAAUGGUAACGCGUCUCCCUCCUAAGGAGAAGACUGCGGGUACGAGUCCCGUACGGAACG [C11U U54A] | 0.733
GUUCCGUUGGUGUAAUGGUAACGCGUCUCCCUCCUAAGGAGAAGACUGCGGGUCCGAGUCCCGUACGGAACG [C11U U54C] | 0.844
GUUCCGUUGGCAUAAUGGUAACGCGUCUCCCUCCUAAGGAGAAGACUGCGGGUUCGAGUCCCGUACGGAACG [G12A] | 0.999
GUUCCGUUGGCAUCAUGGUAACGCGUCUCCCUCGUAAGGAGAAGACUGCGGGUUUGAGUCCCGUACGGAACG [G12A A14C C34G C55U] | ≤ 0.5
